B1: tRNA (parent)
chain: GUUCCGUUGGCGUAAUGGUAACGCGUCUCCCUCCUAAGGAGAAGACUGCGGGUUCGAGUCCCGUACGGAACG

Variants of: B1
Experiment: yeast fitness, log relative to wild type (ln ratio); higher = fitter; tRNA-Arg(CCU), competitive growth, 37 C, 1 M NaCl
Method in brief: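 Two independent transformations put a combinatorial tRNA-Arg(CCU) variant library on a HIS3 centromeric plasmid into BY4742 lacking the chromosomal gene. Pools were grown in SC-HIS at 30 °C for 4 generations, then in SC-HIS 1M NaCl at 37 °C for ~6.5 generations (~26.5 h), with three outputs taken per input. Fitness compares a genotype's generations with the wild type's as a natural log ratio. Those generations are OD-scaled log2 output/input frequencies, inverse-variance weighted across replicates, from 125 bp paired-end Illumina counts.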

Point of comparison: U2G C27U A43C C66A A70G C71U, “yeast fitness (ln)” value -0.257. Against it:
- U2G G6U A43C C66A A69G A70U C71U — lower, -0.355
- G1A U2G G6U C27U C46U C66A — higher, -0.2
- U2G G6A A43C C46U C66U A70U C71U — higher, -0.175
- G1A U2G A43C C66U A70G — higher, -0.214
- U2C G6A C27U A43C A69G A70U C71U — lower, -0.384
- G1A U2G C27U A43C C46U A69G A70G — higher, -0.22
- G6A C66U A69G — higher, -0.0231
- G1A G6A C27U C46U C71U — higher, -0.253
- G1A U2G G6U A69G A70G — higher, -0.183
- G1A U2G G6U A69G A70U — lower, -0.278
- G1A U2G G6U C27U C66A A70G C71U — lower, -0.287
- G1A C27U C46U C66U A69G A70U — lower, -0.286
- U2C G6A C27U C46U A70G — higher, -0.0764
- G6A C27U A43C A69G A70G C71U — lower, -0.371
- U2C G6U C27U A69G A70U — higher, -0.111
- U2C G6U A43C A70G — higher, -0.188
- G6A C46U C66U A69G A70G — higher, -0.0235
- G1A U2G G6U C27U C46U C66U C71U — lower, -0.285
- G1A U2G A43C A69G A70G — higher, -0.172
- U2C G6A C27U A43C A69G A70U — higher, -0.215
- C27U C66A A70G — higher, -0.0873
- G1A U2G G6U A43C C46U C66U A70U C71U — lower, -0.399
- U2C C27U A43C C46U C66A — higher, -0.0384
- U2C C27U A43C C46U C66U — higher, -0.0652
- U2C A69G A70G C71U — higher, -0.0131
- G1A U2C C46U C66A A70U C71U — higher, -0.0833
- G1A U2G G6A C46U A69G A70G C71U — higher, -0.162
- U2G G6A C27U A43C C46U C66A A69G C71U — lower, -0.283
- G6U A43C C46U A70G — higher, -0.164
- U2C G6U A70U — higher, -0.0726
- U2G G6A C27U A43C C46U C66U A70G C71U — higher, -0.194
- C27U A43C C66A A70U — higher, -0.0654
- G1A U2G G6A A43C C46U A70U C71U — higher, -0.14
- G1A U2G A43C C46U C66A — higher, -0.156
- U2C G6U C27U C46U C66U A69G A70G C71U — lower, -0.493
- U2C G6U C66A A69G A70U C71U — lower, -0.487
- U2C G6A C27U A43C C66A A70U — higher, -0.0983
- G1A U2C C46U C66U — higher, -0.00756
- U2G C66U A69G C71U — higher, -0.213
- C27U C46U A69G — higher, -0.0243
- G1A C27U A43C C66A A69G A70G C71U — lower, -0.427
- G1A G6U C46U C66U A69G A70U C71U — lower, -0.441
- U2G G6A C27U C66U A69G A70G — higher, -0.243
- U2G G6A C27U C66U A69G A70U — higher, -0.0719
- G1A U2G C46U C66U A69G A70U C71U — lower, -0.321
- U2C G6U C27U A43C C46U A70G — higher, -0.204
- U2C G6A A43C C46U A69G A70U — higher, -0.0634
- G1A U2C G6U A43C A70U — higher, -0.153
- G1A U2G G6U C27U A43C C46U C66A — higher, -0.25
- G1A U2G G6U C27U C46U C66A A70G — higher, -0.148
- G1A C27U C66U A69G A70G — higher, -0.211
- G1A G6A C27U A43C C46U A69G A70U — lower, -0.259
- U2C C27U C66U — higher, -0.0757
- G1A U2C G6U C27U C46U A70G C71U — higher, -0.203
- U2G G6A A43C C46U A69G A70G C71U — higher, -0.226
- C46U C66U A70G C71U — higher, -0.0752
- G1A C27U A43C C46U A69G C71U — higher, -0.109
- G6U C27U A43C C46U C71U — higher, -0.254
- G6U A43C C46U A70G C71U — higher, -0.256
- G1A G6A A43C C66A A70U — higher, -0.201
- C46U C66A A70U C71U — higher, -0.022
- U2C A43C C66U A69G A70G — higher, -0.169
- G1A U2G G6U A43C C46U C66U A69G A70U C71U — lower, -0.499
- G1A U2C G6U C27U A43C A70U C71U — lower, -0.294
- G1A G6A C27U A43C C46U C66U A69G A70U C71U — lower, -0.477
- G1A U2G C27U C66U A70U — higher, -0.174
- U2C G6A C27U C46U C66U A69G A70U — lower, -0.284
- U2G G6U A69G A70G C71U — higher, -0.235
- G1A U2C G6U C27U — higher, -0.0816
- G6A A70U — higher, -0.0535
- U2G A43C C46U C66A — higher, -0.101
- G6A A43C C46U C66A C71U — higher, -0.229
- G1A U2C G6U C46U C66A A69G A70U — higher, 0.0136
- G1A U2G C46U C66A C71U — higher, -0.0962
- G1A U2G C66U A70G — higher, -0.161
- G1A G6U C46U C66A A70G — higher, -0.225
- G1A U2C G6U C46U A70G C71U — higher, -0.00847
- U2C C27U A43C C46U C66U A69G A70U — lower, -0.259
- U2C G6U C27U C66U A69G A70U — lower, -0.378
- G1A G6U C46U C66U A69G A70G — higher, -0.205
- U2G G6A C27U A70G — higher, -0.112
- A43C C66A A69G A70U C71U — lower, -0.398
- U2C A43C C46U C66A A69G A70U C71U — lower, -0.374
- U2G G6A C27U A43C C46U A70G — higher, -0.145
- U2C G6U A43C C66A A69G A70G — higher, -0.029
- U2C C27U C46U C66U A70G — higher, -0.04
- G1A G6A C46U A70U C71U — higher, -0.0983
- U2C G6A C27U A43C A69G A70G C71U — higher, -0.256
- G1A U2C G6A C27U A43C C46U C66U C71U — higher, -0.128
- C27U A43C C66A A69G A70U C71U — lower, -0.513
- U2G A43C C46U — higher, -0.0426
- G1A U2C C27U A43C C46U A69G A70G — higher, -0.178
- U2G G6A A43C C66U A70G — higher, -0.147
- U2C G6A C27U C46U C66A A70U — higher, -0.0453
- U2C G6U C46U C66U C71U — higher, -0.112
- G1A G6A C27U A43C C46U C66U A69G A70U — lower, -0.471
- G1A C46U A69G — higher, -0.238
- G1A U2C G6A A70G — higher, -0.0946
- G1A U2G G6A C27U A43C C46U C66U A69G A70U C71U — lower, -0.384
- G6U C46U A70U — higher, -0.161
- G6A C27U A43C C46U A70U C71U — higher, -0.239
- U2C G6A C27U C46U C66U C71U — higher, -0.119
- G1A C27U A43C A70G — higher, -0.173
- G1A U2G G6U A43C C46U C71U — lower, -0.335
- G1A U2C G6A C27U A43C C46U C66U A70U C71U — higher, -0.252
- G1A C27U A43C A69G A70G C71U — lower, -0.299
- U2G G6A C27U A69G A70U — higher, -0.151
- U2G G6A C27U A69G A70G — higher, -0.193
- G1A G6A A43C C66U — higher, -0.195
- U2C A43C C66U A70G — higher, -0.0636
- G1A U2G G6A C46U C66A A70G C71U — higher, -0.185
- G1A G6U A43C C66A A69G A70U C71U — lower, -0.344
- U2C C27U A43C C46U C66A C71U — higher, -0.132
- U2C C27U A69G — higher, -0.23
- U2C G6A C27U C46U C66A A69G A70G C71U — higher, -0.188
- G1A U2G C27U A43C A70G — higher, -0.176
- U2G G6A A43C A69G A70U C71U — lower, -0.364
- G1A U2G G6U A43C C66U A70U C71U — higher, -0.237
- U2G C46U C66A A70G — higher, -0.0687
- U2C G6U A43C C66U A69G A70G — lower, -0.31
- G6A A43C C66A A70G — higher, -0.154
- U2G G6U C27U A43C C46U C66U A69G C71U — lower, -0.375
- U2G A43C C66A A70U C71U — lower, -0.316
- G1A G6U C27U A43C C66A A69G A70U C71U — lower, -0.281
- G1A U2C G6A C27U C46U C66U A69G A70U C71U — lower, -0.327
- U2G G6U C27U A70U C71U — higher, -0.227
- G1A U2C G6A A43C C46U C66U A70G C71U — higher, -0.015
- G1A U2G G6U C27U A43C C46U C66A A69G A70G C71U — lower, -0.337
- U2C G6A A43C C66U A69G A70U — higher, -0.232
- U2C G6A A43C C66U A69G A70G — higher, -0.0192
- U2G A69G A70U — higher, -0.00206
- U2G A69G A70G — higher, -0.147
- U2G C27U A43C C46U C66A — higher, -0.124
- U2C G6A C27U A43C C46U C66A A70G — higher, -0.101
- G1A G6A C46U C66A A70U — higher, -0.134
- G1A U2G G6U C27U A43C C66U C71U — lower, -0.518
- G1A U2C G6U C27U A43C C46U A69G A70G — lower, -0.297
- G1A U2C A43C C66U A70U C71U — lower, -0.281
- G1A U2C C46U C66U A70G — higher, -0.129
- G1A U2C C46U C66U A70U — higher, -0.0818
- C27U C46U A70U C71U — higher, -0.205
- C27U A43C C46U — higher, -0.00723
- U2G G6U C27U C66U — higher, -0.233
- G1A C27U C66A A69G A70U C71U — lower, -0.303
- G1A G6U A43C A69G A70U C71U — lower, -0.524
- U2G C27U C46U C66U A69G C71U — lower, -0.312
- U2C C27U C46U A69G A70U — higher, -0.198
- G6A A43C A70G C71U — lower, -0.283
- U2G G6U A43C A69G A70U — higher, -0.227
- U2C G6A C27U A43C A69G C71U — lower, -0.29
- U2G G6U A70U C71U — higher, -0.109
- G1A G6U C66U A69G C71U — lower, -0.312
- G1A U2G G6U C66A A70U C71U — higher, -0.0122
- U2G G6A C27U C66A — higher, -0.186
- G6A A43C C46U A69G A70U — higher, -0.124
- G1A G6U C27U A43C — lower, -0.258
- G6U C27U A43C C46U A69G C71U — lower, -0.339
- U2G G6U A43C C66A A70G — higher, -0.137
- G1A U2C G6U C46U A69G A70G — higher, -0.0666
- G1A U2G G6A C27U A43C A69G A70G C71U — lower, -0.354
- G1A G6U A43C C46U C66U A70U — lower, -0.259
- G1A G6A A43C C66U A69G A70G C71U — higher, -0.245
- G1A U2C C27U A43C C46U C66U A70G C71U — lower, -0.4
- C46U C66A A69G A70G C71U — higher, -0.0571
- U2C G6U C46U C66U A70G — higher, -0.0115
- U2G C27U C46U A69G A70U C71U — lower, -0.563

From the RNAGym collection of RNA variant scans (doi:10.1038/s41586-018-0170-7)
